According to ChEMBL document CHEMBL3124885, “Discovery of 7-tetrahydropyran-2-yl chromans: β-site amyloid precursor protein cleaving enzyme 1 (BACE1) inhibitors that reduce amyloid β-protein (Aβ) in the central nervous system” (J Med Chem, 2014):
≈ marks a conversion by molar mass, not a printed value.

What was measured:
Brain [1] = assay: Fraction unbound in CD-1 mouse brain at 10 mg/kg, po measured at 4 hrs; format: ADME, organism-based; parameters: dose 10 mg/kg, route oral; details: in vivo
In short: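 Male CD-1 mice, 3 per cohort, dosed 10 mg/kg orally; brains harvested at 1 and 4 h.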

[2] = Ratio of unbound drug level in brain to plasma in Hartley guinea pig at 100 mg/kg, po measured at 3 hrs; format: ADME, organism-based, Cavia porcellus; parameters: dose 100 mg/kg, route oral; details: brain and plasma (unbound), read-out: K(p,uu,brain)
In short: (§1)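 Male Hartley guinea pigs given single oral doses of 30, 60 or 100 mg/kg in 1% CMC/0.5% Tween/5 mM citrate in H₂O, 6–8 animals per cohort. Plasma, brain and CSF sampled at 1–12 h; free brain to free plasma ratio computed.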

[3] = Ratio of unbound drug level in brain to plasma in Hartley guinea pig at 60 mg/kg, po measured at 1 hr; format: ADME, organism-based, Cavia porcellus; parameters: dose 60 mg/kg, route oral; details: brain and plasma (unbound), read-out: K(p,uu,brain); in short: as §1
[4] = Intrinsic clearance in cynomolgus monkey hepatocytes at 2 uM after 60 to 120 mins; format: ADME, cell-based, Macaca fascicularis, Hepatocyte; details: read-out: CLH
[5] = Drug uptake in Sprague-Dawley rat CSF at 60 mg/kg, po measured at 3 hrs; format: ADME, organism-based, Cerebrospinal fluid; parameters: dose 60 mg/kg, route oral; details: read-out: Drug uptake
In short: (§2)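 Male Sprague−Dawley rats dosed orally at 60 mg/kg in 1% CMC/0.5% Tween/5 mM citrate in H₂O; CSF compound concentration (nM) at 1–12 h.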

[6] = Clearance in Hartley guinea pig liver microsomes at 1 uM after 20 mins by LC-MS/MS analysis in presence of NADPH; format: ADME, Cavia porcellus, Microsome; details: read-out: CLH
Plasma [7] = assay: Unbound plasma concentration in CD-1 mouse at 3 mg/kg, iv and 10 mg/kg, po measured at 4 hrs; format: ADME, organism-based; details: in vivo
In short: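 Male CD-1 mice, 3 per cohort, dosed 3 mg/kg iv and 10 mg/kg po; plasma drawn at 1 and 4 h, brains harvested from oral groups only. Formulations varied by compound: 40% PEG 400/10% EtOH/50% H₂O; 30% captisol in H₂O; iv 50 mM citrate in saline (pH 4); po 1% CMC/0.5% Tween/5 mM citrate in H₂O.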

[8] = Drug uptake in Sprague-Dawley rat CSF at 60 mg/kg, po measured at 12 hrs; format: ADME, organism-based, Cerebrospinal fluid; parameters: dose 60 mg/kg, route oral; details: read-out: Drug uptake; in short: as §2
Brain [9] = assay: Fraction unbound in Sprague-Dawley rat brain at 60 mg/kg, po measured at 8 hrs; format: ADME, organism-based; parameters: dose 60 mg/kg, route oral; details: in vivo
In short: (§3)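 Male Sprague–Dawley rats dosed 60 mg/kg po in 1% CMC/0.5% Tween/5 mM citrate in H₂O; plasma, brain and CSF taken at 1, 3, 5, 8 and 12 h; unbound plasma and brain levels and their ratio determined.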

[10] = Intrinsic clearance in Sprague-Dawley rat hepatocytes at 2 uM after 60 to 120 mins; format: ADME, cell-based, Hepatocyte; details: read-out: CLH
[11] = Drug uptake in Hartley guinea pig CSF at 100 mg/kg, po measured at 3 hrs; format: ADME, organism-based, Cavia porcellus, Cerebrospinal fluid; parameters: dose 100 mg/kg, route oral; details: read-out: Drug uptake
In short: (§4)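 Male Hartley guinea pigs, oral dosing (CMC/Tween/citrate suspension or PEG/EtOH/H₂O solution), six or eight animals per cohort; CSF drug concentration (nM) measured at each time point.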

Brain [12] = assay: Fraction unbound in Sprague-Dawley rat brain at 60 mg/kg, po measured at 5 hrs; format: ADME, organism-based; parameters: dose 60 mg/kg, route oral; details: in vivo; in short: as §3
[13] = Drug uptake in cynomolgus monkey CSF at 0.5 mg/kg, iv and 100 mg/kg, po measured at 4 hrs; format: ADME, organism-based, Macaca fascicularis, Cerebrospinal fluid; details: read-out: Drug uptake
In short: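 Female cynomolgus monkeys, 3 per dosing route; iv formulation PEG400/EtOH/water (40/10/50) solution; oral suspension in 1% CMC, 0.5% Tween 80, 5 mM citrate buffer; CSF concentration measured.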

Brain [14] = assay: Fraction unbound in Sprague-Dawley rat brain at 60 mg/kg, po measured at 12 hrs; format: ADME, organism-based; parameters: dose 60 mg/kg, route oral; details: in vivo; in short: as §3
Plasma [15] = assay: Unbound plasma concentration in Sprague-Dawley rat at 60 mg/kg, po measured at 5 hrs; format: ADME, organism-based; parameters: dose 60 mg/kg, route oral; details: in vivo
In short: (§5)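 Male Sprague-Dawley rats were given a single 60 mg/kg oral dose in 1% CMC/0.5% Tween/5 mM citrate in H₂O. Free plasma concentration was determined at 1, 3, 5, 8 and 12 h. Brain, CSF and CSF Aβ₁₋₄₀ were sampled at the same times.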

[16] = Unbound plasma concentration in Hartley guinea pig at 60 mg/kg, po measured at 1 hr; format: ADME, organism-based, Cavia porcellus; parameters: dose 60 mg/kg, route oral; details: in vivo
In short: (§6)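 Male Hartley guinea pigs were dosed orally at 30, 60 or 100 mg/kg, with six or eight animals per cohort. The vehicle was either a suspension in 1% CMC/0.5% Tween/5 mM citrate in H₂O or a 40/10/50 PEG/EtOH/H₂O solution, depending on compound. Unbound plasma concentration was sampled at 1–12 h post-dose alongside brain, CSF and CSF Aβ₁₋₄₀.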

[17] = Ratio of unbound drug level in brain to plasma in CD-1 mouse measured at 1 hr; format: ADME; details: mouse, 1 h
In short: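 Male CD-1 mice given 10 mg/kg po, 3 per cohort; plasma and brain collected at 1 and 4 h. Free brain/plasma ratio from unbound concentrations; coverage ratio = free brain concentration divided by HEK293 Aβ₁₋₄₀ cell IC50.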

Plasma [18] = assay: Unbound plasma concentration in Sprague-Dawley rat at 60 mg/kg, po measured at 12 hrs; format: ADME, organism-based; parameters: dose 60 mg/kg, route oral; details: in vivo; in short: as §5
[19] = Ratio of unbound drug level in brain to plasma in Sprague-Dawley rat at 60 mg/kg, po measured at 8 hrs; format: ADME, organism-based; parameters: dose 60 mg/kg, route oral; details: brain and plasma (unbound), read-out: K(p,uu,brain); in short: as §3
Brain [20] = assay: Fraction unbound in Sprague-Dawley rat brain at 60 mg/kg, po measured at 3 hrs; format: ADME, organism-based; parameters: dose 60 mg/kg, route oral; details: in vivo; in short: as §3
[21] = Fraction unbound in Hartley guinea pig brain at 60 mg/kg, po measured at 8 hrs; format: ADME, organism-based, Cavia porcellus; parameters: dose 60 mg/kg, route oral; details: in vivo
[22] = Cmax in cynomolgus monkey CSF at 100 mg/kg, po measured at 2 hrs; format: ADME, organism-based, Macaca fascicularis, Cerebrospinal fluid; parameters: dose 100 mg/kg, route oral
[23] = Fraction unbound in Hartley guinea pig brain at 60 mg/kg, po measured at 1 hr; format: ADME, organism-based, Cavia porcellus; parameters: dose 60 mg/kg, route oral; details: in vivo
[24] = Ratio of unbound drug level in brain to plasma in Sprague-Dawley rat at 60 mg/kg, po measured at 12 hrs; format: ADME, organism-based; parameters: dose 60 mg/kg, route oral; details: brain and plasma (unbound), read-out: K(p,uu,brain); in short: as §3
[25] = Drug uptake in Hartley guinea pig CSF at 60 mg/kg, po measured at 1 hr; format: ADME, organism-based, Cavia porcellus, Cerebrospinal fluid; parameters: dose 60 mg/kg, route oral; details: read-out: Drug uptake; in short: as §4
[26] = Ratio of unbound drug level in brain to plasma in Hartley guinea pig at 60 mg/kg, po measured at 5 hrs; format: ADME, organism-based, Cavia porcellus; parameters: dose 60 mg/kg, route oral; details: brain and plasma (unbound), read-out: K(p,uu,brain); in short: as §1
[27] = Intrinsic clearance in Hartley guinea pig hepatocytes at 2 uM after 60 to 120 mins; format: ADME, cell-based, Cavia porcellus, Hepatocyte; details: read-out: CLH
[28] = Solubility of the compound at pH 7.2; format: physicochemical; details: buffer
[29] = Fraction unbound in Hartley guinea pig brain at 30 mg/kg, po measured at 3 hrs; format: ADME, organism-based, Cavia porcellus; parameters: dose 30 mg/kg, route oral; details: in vivo
[30] = Drug uptake in Hartley guinea pig CSF at 30 mg/kg, po measured at 3 hrs; format: ADME, organism-based, Cavia porcellus, Cerebrospinal fluid; parameters: dose 30 mg/kg, route oral; details: read-out: Drug uptake; in short: as §4
[31] = Unbound plasma concentration in Hartley guinea pig at 30 mg/kg, po measured at 3 hrs; format: ADME, organism-based, Cavia porcellus; parameters: dose 30 mg/kg, route oral; details: in vivo; in short: as §6
Rattus norvegicus = assay: Hepatic clearance in Sprague-Dawley rat at 3 mg/kg, iv; format: ADME, organism-based, Liver; parameters: dose 3 mg/kg, route intravenous; details: in vivo
In short: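 Male Sprague–Dawley rats, 3 per cohort, iv 3 mg/kg in 30% captisol/5 mM citrate in saline; po 60 mg/kg in 1% CMC/0.5% Tween/5 mM citrate in H₂O.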

Plasma [32] = assay: Unbound plasma concentration in Sprague-Dawley rat at 60 mg/kg, po measured at 1 hr; format: ADME, organism-based; parameters: dose 60 mg/kg, route oral; details: in vivo; in short: as §5
Plasma [33] = assay: Unbound plasma concentration in cynomolgus monkey at 0.5 mg/kg, iv and 100 mg/kg, po measured at 2 hrs; format: ADME, organism-based, Macaca fascicularis; details: in vivo
In short: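 Female cynomolgus monkeys, three per dosing route, received 0.5 mg/kg iv and 100 mg/kg po. Unbound plasma concentration was reported at 2 h and 4 h post-dose.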

Structure (SMILES): CN1C(=O)[C@]2(N=C1N)c1cc(-c3cccnc3F)ccc1O[C@H]1CCOC[C@@H]12
- Drug uptake(free) (Brain [1]): 15 nM
- Kp uu at 3 h [2]: 1.3
- Kp uu at 1 h [3]: 0.14
- CLint scaled at 2 µM [4]: 5.8 mL/min/kg
- concentration at 3 h [5]: 150 nM
- CLint scaled at 1 µM [6]: 17 mL/min/kg
- Cp(f) (Plasma [7]): 78 nM
- concentration at 12 h [8]: 85 nM
- Drug uptake(free) (Brain [9]): 84 nM
- CLint scaled at 2 µM [10]: 35 mL/min/kg
- concentration at 3 h [11]: 56 nM
- Drug uptake(free) (Brain [12]): 79 nM
- concentration at 4 h [13]: 84 nM
- Drug uptake(free) (Brain [14]): 46 nM
- Cp(f) (Plasma [15]): 2700 nM
- Cp(f) [16]: 140 nM
- K(p,uu,brain) [17]: 0.08
- Cp(f) (Plasma [18]): 960 nM
- Kp uu at 8 h [19]: 0.049
- Drug uptake(free) (Brain [20]): 66 nM
- Drug uptake(free) [21]: 5.2 nM
- Cmax [22]: 120 nM
- Drug uptake(free) [23]: 19 nM
- Kp uu at 12 h [24]: 0.048
- concentration at 1 h [25]: 69 nM
- Kp uu at 5 h [26]: 1.7
- CLint scaled at 2 µM [27]: 9.7 mL/min/kg
- solubility [28]: 220 µg/mL (≈ 575 µM)
- Drug uptake(free) [29]: 9.5 nM
- concentration at 3 h [30]: 9.9 nM
- Cp(f) [31]: 5.8 nM
- CLH (Rattus norvegicus): 30 mL/min/kg
- Cp(f) (Plasma [32]): 3100 nM
- Cp(f) (Plasma [33]): 3200 nM
